Reference: ChEMBL document CHEMBL3758146, “Synthesis and biological evaluation of quinazolin-4(3H)-one derivatives bearing dithiocarbamate side chain at C2-position as potential antitumor agents” (Eur J Med Chem, 2016)
Calls of active or inactive are those of the source. No cut-off for these calls is given here.

Tests used:
A549 = test: Antiproliferative activity against human A549 cells after 72 hrs by MTS assay; assay type: functional, cell-based; conditions: A549, 72 h
Outline: (§1)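 MTS (CellTiter 96 AQueous One) read-out after 72 h exposure; compounds first screened at 50 µM, with ≥50% inhibition versus vehicle-treated cells counted as active. Actives were then tested at various concentrations to give IC50 (concentration causing 50% proliferation inhibition). Triplicate wells, three independent experiments, mean ± SD. 5-FU as positive control.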

MCF7 = test: Antiproliferative activity against human MCF7 cells after 72 hrs by MTS assay; assay type: functional, cell-based; conditions: MCF7, 72 h; outline: as §1
HeLa = test: Antiproliferative activity against human HeLa cells after 72 hrs by MTS assay; assay type: functional, cell-based; outline: as §1
HT-29 [1] = test: Antiproliferative activity against human HT-29 cells after 72 hrs by MTS assay; assay type: functional, cell-based; conditions: HT-29, 72 h; outline: as §1
[2] = Antiproliferative activity against human HCT116 cells after 72 hrs by MTS assay; assay type: functional, cell-based; conditions: HCT-116, 72 h; outline: as §1
HT-29 [3] = test: Cell cycle arrest in human HT-29 cells assessed as accumulation at G0/G1 phase at IC50 after 24 hrs by propidium iodide staining based FACS analysis (reference value: 50.25 +/- 1.19%); assay type: functional
HT-29 [4] = test: Cell cycle arrest in human HT-29 cells assessed as accumulation at S phase at IC50 after 24 hrs by propidium iodide staining based FACS analysis (reference value: 33.05 +/- 2.22%); assay type: functional
HT-29 [5] = test: Cell cycle arrest in human HT-29 cells assessed as accumulation at G2/M phase at IC50 after 24 hrs by propidium iodide staining based FACS analysis (reference value: 16.7 +/- 1.55%); assay type: functional
HT-29 [6] = test: Induction of DNA damage in human HT-29 cells assessed as gamma-H2AX foci formation after 1 to 2 hrs by DAPI staining based indirect immunofluorescence assay; assay type: functional, cell-based
Outline: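 HT29 cells treated 1 or 2 h alongside CPT (2 µM) and DMSO diluent, fixed, immunostained with mouse monoclonal anti-γ-H2AX (clone JBW301, 1:1500) and counterstained with DAPI for DNA; γ-H2AX foci scored by indirect immunofluorescence.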

HT-29 [7] = test: Induction of spindle assembly checkpoint in human HT-29 cells assessed as mitotic index after 2 hrs by immunostaining assay (reference value: 2.47 +/- 0.71); assay type: functional
HT-29 [8] = test: Induction of spindle assembly checkpoint in human HT-29 cells assessed as mitotic index after 4 hrs by immunostaining assay (reference value: 3.13 +/- 1.01); assay type: functional
HT-29 [9] = test: Induction of spindle assembly checkpoint in human HT-29 cells assessed as mitotic index after 8 hrs by immunostaining assay (reference value: 2.81 +/- 0.82); assay type: functional
HT-29 [10] = test: Induction of spindle assembly checkpoint in human HT-29 cells assessed as mitotic index after 16 hrs by immunostaining assay (reference value: 2.87 +/- 0.82); assay type: functional
Tubulin (Sus scrofa) [11] = biological target: T1, Tubulin (Sus scrofa) (UniProt P02554+P02550); test: Induction of porcine neuronal tubulin polymerization at 10 uM after 60 mins by spectrometric analysis; assay type: protein assay
T1 sequence (P02550 whole entry, looked up): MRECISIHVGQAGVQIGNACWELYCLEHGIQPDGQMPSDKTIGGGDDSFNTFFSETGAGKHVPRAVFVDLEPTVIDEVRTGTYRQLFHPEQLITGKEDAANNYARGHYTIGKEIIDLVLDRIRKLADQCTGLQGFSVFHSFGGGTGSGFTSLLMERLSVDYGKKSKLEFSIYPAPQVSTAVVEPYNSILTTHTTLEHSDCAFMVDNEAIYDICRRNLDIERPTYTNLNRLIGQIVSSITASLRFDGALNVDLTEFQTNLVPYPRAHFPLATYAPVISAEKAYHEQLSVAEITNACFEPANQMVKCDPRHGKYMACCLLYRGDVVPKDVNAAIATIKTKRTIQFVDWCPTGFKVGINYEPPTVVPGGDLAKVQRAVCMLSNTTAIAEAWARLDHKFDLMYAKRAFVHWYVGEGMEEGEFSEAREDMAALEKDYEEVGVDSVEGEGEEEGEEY
T1 sequence (P02554 whole entry, looked up): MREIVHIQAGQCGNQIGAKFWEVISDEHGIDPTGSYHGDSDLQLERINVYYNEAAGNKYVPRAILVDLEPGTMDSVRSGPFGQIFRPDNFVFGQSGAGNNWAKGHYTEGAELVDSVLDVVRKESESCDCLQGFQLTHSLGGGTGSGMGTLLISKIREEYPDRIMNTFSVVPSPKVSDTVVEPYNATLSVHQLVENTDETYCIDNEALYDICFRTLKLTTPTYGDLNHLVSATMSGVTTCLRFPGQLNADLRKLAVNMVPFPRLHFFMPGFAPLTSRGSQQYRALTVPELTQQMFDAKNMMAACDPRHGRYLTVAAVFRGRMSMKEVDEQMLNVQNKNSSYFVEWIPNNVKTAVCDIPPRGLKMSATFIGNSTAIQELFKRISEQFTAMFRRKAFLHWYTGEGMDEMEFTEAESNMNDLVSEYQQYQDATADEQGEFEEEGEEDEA
Outline: (§2)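 Cell-free tubulin polymerization run by a commercial kit protocol; assembly followed as rise in absorbance at 340 nm over 60 min at 37 °C, with Taxol as reference.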

Tubulin (Sus scrofa) [12] = biological target: T1, Tubulin (Sus scrofa); test: Induction of porcine neuronal tubulin polymerization at 15 uM after 60 mins by spectrometric analysis; assay type: protein assay; outline: as §2
HT-29 [13] = test: Induction of DNA damage in human HT-29 cells assessed as increase in gamma-H2AX protein level after 1 to 2 hrs by Western blot analysis; assay type: functional, cell-based
Outline: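 Total lysates of HT29 cells treated 1 or 2 h, with CPT (2 µM) and DMSO diluent as comparators, immunoblotted for γ-H2AX (15 kDa), with β-actin (42 kDa) as loading control probed on a separate section of the same membrane.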

HT-29 [14] = test: Upregulation of phosphorylated BubR1 level in human HT-29 cells after 16 hrs by immuno-blot analysis; assay type: functional, cell-based
HT-29 [15] = test: Cell cycle arrest in human HT-29 cells assessed as accumulation at G0/G1 phase at 0.18 uM after 24 hrs by propidium iodide staining based FACS analysis (reference value: 50.25 +/- 1.19%); assay type: functional
HT-29 [16] = test: Cell cycle arrest in human HT-29 cells assessed as accumulation at S phase at 0.18 uM after 24 hrs by propidium iodide staining based FACS analysis (reference value: 33.05 +/- 2.22%); assay type: functional
HT-29 [17] = test: Cell cycle arrest in human HT-29 cells assessed as accumulation at G2/M phase at 0.18 uM after 24 hrs by propidium iodide staining based FACS analysis (reference value: 16.7 +/- 1.55%); assay type: functional
HT-29 [18] = test: Induction of DNA damage in human HT-29 cells assessed as gamma-H2AX foci formation at 2 uM after 1 to 2 hrs by DAPI staining based indirect immunofluorescence assay; assay type: functional, cell-based
Outline: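 HT29 cells exposed 1 or 2 h, DMSO as diluent control. After fixation, cells immunostained with mouse monoclonal anti-γ-H2AX (clone JBW301, 1:1500) and DNA counterstained with DAPI. γ-H2AX foci scored by indirect immunofluorescence.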

HT-29 [19] = test: Induction of DNA damage in human HT-29 cells assessed as increase in gamma-H2AX protein level at 2 uM after 1 to 2 hrs by Western blot analysis; assay type: functional, cell-based
Outline: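 HT29 cells treated 1 or 2 h, DMSO as diluent control. Total lysates immunoblotted for γ-H2AX (15 kDa), with β-actin (42 kDa) as loading reference; both probed on separate sections of one membrane.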

Row | SMILES | IC50 (A549) | IC50 (MCF7) | IC50 (HeLa) | IC50 (HT-29 [1]) | IC50 [2] | other results
1 | COc1ccc(CNC(=S)SCc2nc3ccccc3c(=O)[nH]2)cc1 | 7.27 µM | 10.9 µM | 12.2 µM | 5.53 µM | 22.7 µM | Activity (HT-29 [3]): 16.45%; Activity (HT-29 [4]): 28.25%; Activity (HT-29 [5]): 55.31%; Activity (HT-29 [6]): inactive; Activity_index (HT-29 [7]): 4.66; Activity_index (HT-29 [8]): 7.75; Activity_index (HT-29 [9]): 10.15; Activity_index (HT-29 [10]): 37.85; Activity (Tubulin (Sus scrofa) [11]): inactive; Activity (Tubulin (Sus scrofa) [12]): Active; Activity (HT-29 [13]): inactive; Activity (HT-29 [14]): Active
2 | O=c1[nH]c(CSC(=S)NCc2ccc(F)cc2F)nc2ccccc12 | 30.6 µM | 20.4 µM | 20.1 µM | 15.7 µM | 22.3 µM | –
3 | O=c1[nH]c(CSC(=S)NCc2ccc(Cl)cc2Cl)nc2ccccc12 | 12.8 µM | > 50 µM | 29 µM | 11.4 µM | 29.7 µM | –
4 | O=c1[nH]c(CSC(=S)NCc2ccccc2F)nc2ccccc12 | 21.2 µM | 20.5 µM | 13.2 µM | 16.4 µM | 20.3 µM | –
5 | O=c1[nH]c(CSC(=S)NCc2ccc([N+](=O)[O-])cc2)nc2ccccc12 | 11.4 µM | 19.3 µM | 28.4 µM | 17.2 µM | 16.4 µM | –
6 | O=c1[nH]c(CSC(=S)NCc2ccc3c(c2)OCO3)nc2ccccc12 | 44.6 µM | 21.7 µM | 20.3 µM | 19.3 µM | 34.2 µM | –
7 | O=c1[nH]c(CSC(=S)NCc2ccc(Cl)cc2)nc2ccccc12 | > 50 µM | > 50 µM | > 50 µM | > 50 µM | > 50 µM | –
8 | Cc1ccc(CNC(=S)SCc2nc3ccccc3c(=O)[nH]2)cc1 | 32.6 µM | 21.4 µM | 20.7 µM | 16.3 µM | 23.2 µM | –
9 | O=c1[nH]c(CSC(=S)NCc2ccc(C(F)(F)F)nc2)nc2ccccc12 | 12.9 µM | 19.2 µM | 28.4 µM | 16.5 µM | 16.7 µM | –
10 | O=c1[nH]c(CSC(=S)NCc2cccnc2)nc2ccccc12 | 14.8 µM | 20.2 µM | 11 µM | 14.2 µM | 11.2 µM | –
11 | O=c1[nH]c(CSC(=S)NCc2ccncc2)nc2ccccc12 | 6.13 µM | 16.1 µM | 12.5 µM | 16 µM | 6.67 µM | –
12 | CC(=O)O[C@H]1C(=O)[C@@]2(C)[C@H]([C@H](OC(=O)c3ccccc3)[C@]3(O)C[C@H](OC(=O)[C@H](O)[C@@H](NC(=O)c4ccccc4)c4ccccc4)C(C)=C1C3(C)C)[C@]1(OC(C)=O)CO[C@@H]1C[C@@H]2O [PACLITAXEL] | – | – | – | – | – | Activity (HT-29 [15]): 1.7%; Activity (HT-29 [16]): 17.6%; Activity (HT-29 [17]): 80.71%; Activity (HT-29 [14]): Active
13 | COC(=O)Nc1nc2cc(C(=O)c3cccs3)ccc2[nH]1 [NOCODAZOLE] | – | – | – | – | – | Activity_index (HT-29 [7]): 5.22; Activity_index (HT-29 [8]): 11.4; Activity_index (HT-29 [9]): 25.61; Activity_index (HT-29 [10]): 64.81
14 | COc1ccccc1CNC(=S)SCc1nc2ccccc2c(=O)[nH]1 | 12 µM | 14.8 µM | 16.5 µM | 12.3 µM | 30.6 µM | –
15 | O=c1[nH]c(CSC(=S)NCc2cccs2)nc2ccccc12 | 25.7 µM | 23.9 µM | 26.1 µM | 16.1 µM | 16.1 µM | –
16 | O=c1[nH]c(CSC(=S)NCc2ccco2)nc2ccccc12 | 42.6 µM | > 50 µM | 31.2 µM | 33.7 µM | 24.6 µM | –
17 | COc1cc(CNC(=S)SCc2nc3ccccc3c(=O)[nH]2)cc(OC)c1OC | 10.4 µM | 8.97 µM | 22.9 µM | 7.16 µM | 17.3 µM | –
18 | O=c1[nH]c(CSC(=S)NCc2ccc(Br)cc2)nc2ccccc12 | 18.2 µM | 39.2 µM | 22.9 µM | 32.3 µM | 45.3 µM | –
19 | O=c1[nH]c(CSC(=S)NCc2ccccc2)nc2ccccc12 | 23.7 µM | 31.3 µM | 10.7 µM | 14.5 µM | 18.1 µM | –
20 | O=c1[nH]c(CSC(=S)NCc2ccccn2)nc2ccccc12 | > 50 µM | > 50 µM | > 50 µM | > 50 µM | > 50 µM | –
21 | COc1ccc(CNC(=S)SCc2nc3ccccc3c(=O)[nH]2)c(OC)c1 | 10.5 µM | 13.5 µM | 16 µM | 10.1 µM | 25.5 µM | –
22 | CC[C@@]1(O)C(=O)OCc2c1cc1n(c2=O)Cc2cc3ccccc3nc2-1 [CAMPTOTHECIN] | – | – | – | – | – | Activity_index (HT-29 [7]): 1.55; Activity_index (HT-29 [8]): 1.11; Activity_index (HT-29 [9]): 0.33; Activity (HT-29 [18]): Active; Activity (HT-29 [19]): Active
23 | O=c1[nH]c(CSC(=S)NCc2ccc(F)cc2)nc2ccccc12 | 10.7 µM | 17.4 µM | 21.2 µM | 18.6 µM | 20.1 µM | –
24 | O=c1[nH]cc(F)c(=O)[nH]1 [FLUOROURACIL] | – | – | – | – | – | Activity (HT-29 [3]): 5.42%; Activity (HT-29 [4]): 91.11%; Activity (HT-29 [5]): 3.48%; Activity_index (HT-29 [7]): 2.28; Activity_index (HT-29 [8]): 2.09; Activity_index (HT-29 [9]): 0.29; Activity_index (HT-29 [10]): 0.23
